Results published in ChEMBL document CHEMBL4818997, “Synthesis and structure-activity studies of novel anhydrohexitol-based Leucyl-tRNA synthetase inhibitors” (Eur J Med Chem, 2021).
Active and inactive are the calls of the source. No cut-off for these calls is given here.

What was measured:
Leucine--tRNA ligase = Leucine--tRNA ligase (Escherichia coli (strain K12), UniProt P07813); assay: Inhibition of recombinant Escherichia coli LeuRS assessed as inhibition of 14C-radiolabelled leucine transfer to tRNA leucine preincubated for 10 mins followed by addition of ATP and measured after 4 mins by Scintillation counting method; details: read-out: Ki(app)
Sequence of Leucine--tRNA ligase (P07813 whole entry): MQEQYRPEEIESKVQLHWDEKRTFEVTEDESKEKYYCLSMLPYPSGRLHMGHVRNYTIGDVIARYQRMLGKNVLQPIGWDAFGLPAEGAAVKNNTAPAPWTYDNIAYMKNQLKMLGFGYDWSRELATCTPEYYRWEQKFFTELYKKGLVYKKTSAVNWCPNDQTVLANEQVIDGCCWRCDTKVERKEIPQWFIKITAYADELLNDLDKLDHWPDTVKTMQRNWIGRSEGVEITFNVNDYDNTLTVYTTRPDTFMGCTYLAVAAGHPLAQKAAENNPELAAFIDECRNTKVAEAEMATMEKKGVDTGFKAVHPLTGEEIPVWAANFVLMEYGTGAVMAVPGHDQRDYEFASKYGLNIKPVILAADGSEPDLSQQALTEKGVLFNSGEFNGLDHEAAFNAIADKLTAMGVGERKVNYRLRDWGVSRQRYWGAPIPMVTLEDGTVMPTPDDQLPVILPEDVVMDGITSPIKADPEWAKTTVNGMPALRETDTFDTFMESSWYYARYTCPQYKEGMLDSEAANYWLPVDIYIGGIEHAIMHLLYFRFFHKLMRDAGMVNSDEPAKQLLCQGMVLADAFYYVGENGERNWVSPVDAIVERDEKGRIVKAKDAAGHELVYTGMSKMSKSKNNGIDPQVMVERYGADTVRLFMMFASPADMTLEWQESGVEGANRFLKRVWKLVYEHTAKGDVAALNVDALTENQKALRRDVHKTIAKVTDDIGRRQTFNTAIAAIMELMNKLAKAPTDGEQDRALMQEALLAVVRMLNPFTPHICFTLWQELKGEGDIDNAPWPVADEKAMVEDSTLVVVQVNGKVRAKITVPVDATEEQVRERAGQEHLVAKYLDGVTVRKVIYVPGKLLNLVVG

Staphylococcus aureus [1] = assay: Antibacterial activity against Staphylococcus aureus ATCC6538 at 64 uM measured after 17 hrs by resazurin based flourimetric assay; assay type: functional, organism-based
In short: (§1)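 Bacteria grown in Mueller Hinton broth at 37 °C, inoculum 5×10^3 CFU/ml. […] After 17 h, resazurin was added for 1/2 h and fluorescence read (ex 550/em 590 nm). Results are % growth reduction versus untreated and medium-only wells.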

Candida albicans = assay: Antifungal activity against Candida albicans at 64 uM measured after 17 hrs by resazurin based flourimetric assay; assay type: functional, organism-based
In short: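 Compounds were 4-fold serially diluted in RPMI with 1% DMSO background, from 64.0 µM down to 3.9×10^-3 µM. Miconazole 0.25 µM served as positive control.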

Escherichia coli [2] = assay: Antibacterial activity against Escherichia coli ATCC8739 at 64 uM measured after 17 hrs by resazurin based flourimetric assay; assay type: functional, organism-based; in short: as §1
[3] = tested on: Mycobacterium tuberculosis; assay: Antibacterial activity against Mycobacterium tuberculosis H37Ra […] assessed as inhibition of bacterial growth at 128 uM measured after 17 hrs by resazurin based flourimetric assay; assay type: functional
In short: (§2)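 M. tuberculosis H37Ra cultured in 7H9 + 10% OADC at 37 °C. Compounds serially pre-diluted 2-fold in DMSO, then diluted in water, final DMSO <1%, top concentration 128 µM. Inoculum 5×10^3 CFU/ml. After 17 h, resazurin added, 1/2 h at 37 °C, fluorescence read (ex 550/em 590 nm). Growth expressed as % reduction versus untreated and medium controls; IC50 derived.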

[4] = tested on: Mycobacterium tuberculosis; assay: Antibacterial activity against Mycobacterium tuberculosis H37Ra […] assessed as inhibition of bacterial growth measured after 17 hrs by resazurin based flourimetric assay; assay type: functional, organism-based; in short: as §2
Escherichia coli [5] = assay: Antibacterial activity against Escherichia coli ATCC8739 assessed as inhibition of bacterial growth measured after 17 hrs by resazurin based flourimetric assay; assay type: functional, organism-based; details: ATCC8739, ATCC 8739, 17 h; in short: as §1
Staphylococcus aureus [6] = assay: Antibacterial activity against Staphylococcus aureus ATCC6538 assessed as inhibition of bacterial growth measured after 17 hrs by resazurin based flourimetric assay; assay type: functional, organism-based; details: ATCC6538, 17 h; in short: as §1

Structure (SMILES)	Ki (Leucine--tRNA ligase)	Activity (Staphylococcus aureus [1])	Activity (Candida albicans)	Activity (Escherichia coli [2])	inhibition at 128 µM [3]	IC50 [4]	IC50 (Escherichia coli [5])	IC50 (Staphylococcus aureus [6])
CC(C)C[C@H](N)C(=O)NS(=O)(=O)OC[C@H]1OC[C@@H](CCCn2cc(-c3ccc(OC(F)(F)F)cc3)nn2)[C@H](O)[C@@H]1O	17.8 nM	inactive	inactive	inactive	27.8%			
CC(C)C[C@H](N)C(=O)NS(=O)(=O)OC[C@H]1OC[C@@H](CCCn2cc(CCc3ccccc3)nn2)[C@H](O)[C@@H]1O	108 nM	inactive	inactive	inactive	38.2%			
COc1c(N2C[C@@H]3CCCN[C@@H]3C2)c(F)cc2c(=O)c(C(=O)O)cn(C3CC3)c12 [MOXIFLOXACIN]						250 nM		
CC(C)C[C@H](N)C(=O)NS(=O)(=O)OC[C@H]1OC[C@@H](CCCn2cc(CNC(=O)c3ccccc3)nn2)[C@H](O)[C@@H]1O	31.3 nM	inactive	inactive	inactive				
CCCCCc1ccc(-c2cn(CCC[C@@H]3CO[C@H](COS(=O)(=O)NC(=O)[C@@H](N)CC(C)C)[C@@H](O)[C@H]3O)nn2)cc1	5.51 nM	inactive	inactive	inactive	86.1%	24700 nM		
C[C@H]1c2cccc(O)c2C(=O)C2=C(O)[C@]3(O)C(=O)C(C(N)=O)=C(O)[C@@H](N(C)C)[C@@H]3[C@@H](O)[C@@H]21 [DOXYCYCLINE]							730 nM	110 nM
CC(C)C[C@H](N)C(=O)NS(=O)(=O)OC[C@H]1OC[C@@H](CCCn2cc(CN)nn2)[C@H](O)[C@@H]1O	2970 nM	inactive	inactive	inactive	9.44%			
CC(C)C[C@H](N)C(=O)NS(=O)(=O)OC[C@H]1OC[C@@H](CCCn2cc(-c3cccnc3)nn2)[C@H](O)[C@@H]1O	31.6 nM	inactive	inactive	inactive	16.9%			
CCCCCCCCc1cn(CCC[C@@H]2CO[C@H](COS(=O)(=O)NC(=O)[C@@H](N)CC(C)C)[C@@H](O)[C@H]2O)nn1	52.4 nM	inactive	inactive	inactive	4.26%			
CC(C)C[C@H](N)C(=O)NS(=O)(=O)OC[C@H]1OC[C@@H](CCCn2cc(CCCCO)nn2)[C@H](O)[C@@H]1O	388 nM	inactive	inactive	inactive	23.2%			
CC(C)C[C@H](N)C(=O)NS(=O)(=O)OC[C@H]1O[C@@H](CCn2nnc(-c3ccccc3)n2)[C@H](O)[C@@H]1O	30.9 nM	inactive	inactive	inactive	49.8%			
CC(C)C[C@H](N)C(=O)NS(=O)(=O)OC[C@H]1OC[C@@H](CCCn2cc(CNCc3ccccc3)nn2)[C@H](O)[C@@H]1O	1260 nM	inactive	inactive	inactive	12.1%			
